ABCG2 inh – inhibitors of human ABCG2 transporter, ABCB1 counter-screen; Q9UNQ0; IgMXP3 cells, JC-1 efflux, flow cytometry; inhibition, % at 6.6 µM; 190,000 compounds, 0.1% hits; AID 1325;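 active = inhibition above 80%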
Target sequence (Q9UNQ0 whole entry, looked up): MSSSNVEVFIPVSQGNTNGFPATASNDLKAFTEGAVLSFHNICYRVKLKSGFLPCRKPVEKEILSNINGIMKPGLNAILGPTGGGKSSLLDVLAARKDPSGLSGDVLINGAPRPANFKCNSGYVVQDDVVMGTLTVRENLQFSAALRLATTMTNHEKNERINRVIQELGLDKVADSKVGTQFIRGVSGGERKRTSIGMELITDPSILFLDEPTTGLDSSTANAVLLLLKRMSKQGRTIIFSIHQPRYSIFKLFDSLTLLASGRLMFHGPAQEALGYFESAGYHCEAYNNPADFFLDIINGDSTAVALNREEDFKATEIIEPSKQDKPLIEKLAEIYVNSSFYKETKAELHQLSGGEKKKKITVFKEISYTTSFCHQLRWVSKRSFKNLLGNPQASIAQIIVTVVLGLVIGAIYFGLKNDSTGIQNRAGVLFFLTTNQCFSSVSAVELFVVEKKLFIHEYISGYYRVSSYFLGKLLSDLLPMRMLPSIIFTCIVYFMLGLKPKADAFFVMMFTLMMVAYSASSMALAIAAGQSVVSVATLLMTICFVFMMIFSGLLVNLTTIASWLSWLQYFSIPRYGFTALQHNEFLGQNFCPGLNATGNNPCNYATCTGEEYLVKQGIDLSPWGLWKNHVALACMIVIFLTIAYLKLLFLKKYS
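Measure – % inhibition of efflux relative to nicardipine and DMSO · Test system – ABCG2 IgMXP3 and barcoded ABCB1 CCRF-Adr cell mix · Control set – nicardipine as high control, DMSO as low control · Compound – one concentration, 6.6 µM final · Signal – flow cytometry of retained JC-1 fluorescence · Timing – 10 min exposure at 25 °C with rotation, no wash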
p47phox inh – inhibitors of human p47phox binding; p47phox/p22phox peptide binding, fluorescence polarization, 2 h; AID 1274; inhibition, % at 24.7 µM; 220,000 compounds, 0.53% hits; P14598;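 active = inhibition above about 30%, limit read from the data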
HSV replic up – increases HSV replication in cells. HSV replication augmentation in cells, fold increase. maximum fold increase. 220,000 compounds, 0.005% hits. AID 1956; in the data active = maximum fold increase above about 1.5; inconclusive = no clear call, values can overlap the other calls; tested in PC3 cells
Arbovirus inh – antivirals against arbovirus infection | arbovirus infection cell-based antiviral screen | inhibition, % at 10 µM | 200,000 compounds, 0.37% hits | AID 1251; in the data active = inhibition above about 30%
Furin inhibitor – inhibitors of human furin; AID 463115; inhibition, % at 20 µM or 30 µM; purified furin, fluorogenic substrate cleavage; 220,000 compounds, 0.061% hits; in the data active = inhibition above about 25%
ABCB1 inh – blocks JC-1 efflux by human ABCB1 transporter; P08183; AID 1326; CCRF-Adr cells, flow cytometry; inhibition, % at 6.6 µM; 190,000 compounds, 0.067% hits; in the data active = inhibition above about 40%;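 note: higher value means more JC-1 retained so stronger ABCB1 efflux block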
A number is an active result; . = inactive; ? = inconclusive; / = no result shown; + = active, no number; ! = repeats disagree. In the library only some 0.95% were active in any assay of this set; here they are far more common.

SMILES	ABCG2 inh	p47phox inh	HSV replic up	Arbovirus inh	Furin inhibitor	ABCB1 inh
O=C(Cc1c[nH]c2ccccc12)N1CCc2ccccc21	.	.	.	.	35	.
O=C(NCC1CCCO1)C1CCCCN1S(=O)(=O)c1ccc(F)cc1 (stereo not drawn)	.	36.0	.	.	.	.
O=C(NCc1ccco1)C1CCCCN1S(=O)(=O)c1ccc(F)cc1 (stereo not drawn)	.	.	.	.	.	.
CCCCOC(=O)c1ccc(NC(=O)c2c(OC)cccc2OC)cc1	.	37	.	.	.	.
CC(C)CCC(CC(C)O)C(=O)NNC(=S)Nc1ccccc1 (stereo not drawn)	/	.	.	/	.	/
CC12CC3CC(C)(C1)CC(CN1CCOCC1)(C3)C2	.	38.9	.	.	.	.
CC(C)Cn1c(N)c(-c2nc(C(C)C)c(C(=O)c3ccccc3F)s2)c(=O)n(C)c1=O	.	.	.	.	.	.
CCOC(=O)c1cc2c(=O)n3ccccc3nc2n(Cc2ccco2)c1=NC(=O)c1ccc(OC)cc1OC	.	.	.	.	.	.
CN1CCN(S(=O)(=O)c2ccc(N3CCN(C(c4ccccc4)c4ccccc4)CC3)nc2)CC1	.	.	.	.	.	.
Nc1cc(=O)[nH]n1C1CCCC1	.	.	.	.	.	.
OCCCCNc1cccc2ccccc12	.	42	.	.	.	.
Cc1cc(NC(=O)c2coc(=O)c(Br)c2)ccc1C(C)C	/	37.5	.	/	.	/
CCOC(=O)c1c(C)nc2sc3c(=O)n(-c4ccc(C(C)=O)cc4)nnc3c2c1-c1ccc(Cl)cc1	.	59.6	.	.	.	.
O=C(CSc1c[nH]c2ccccc12)N1CCCc2ccccc21	.	.	.	.	.	.
CN(C)c1cccc2c(S(=O)(=O)N3CCOCC3)cccc12	.	58.8	.	.	.	.
CCOc1cc(N2CCOCC2)c(OCC)cc1NC(=O)c1cc(-c2ccco2)nc2ccccc12	.	30.2	.	.	.	.
COC1=C/C(=C/c2c(N)n3nc(-c4ccc(C)cc4)sc3nc2=O)C=CC1=O	.	.	?	32	.	.
COC(=O)C1CCN(C2=C(NS(=O)(=O)c3ccc(Cl)cc3)C(=O)c3ccccc3C2=O)CC1	/	.	.	/	.	/
Cc1c2oc3c(C)ccc(C(=O)N[C@@H]4C(=O)N[C@H](C(C)C)C(=O)N5CCC[C@H]5C(=O)N(C)CC(=O)N(C)[C@@H](C(C)C)C(=O)O[C@@H]4C)c3nc-2c(C(=O)N[C@@H]2C(=O)N[C@H](C(C)C)C(=O)N3CCC[C@H]3C(=O)N(C)CC(=O)N(C)[C@@H](C(C)C)C(=O)O[C@@H]2C)c(N)c1=O	/	/	.	/	/	/
COc1ccc(N=Cc2c(O)c3ccccc3oc2=O)cc1	.	.	.	.	.	.
CCCN1CNC(=S)N(CC2CCCO2)C1 (stereo not drawn)	.	.	.	.	.	.
CCS(=O)(=O)c1nn2c(N)c(/C=C3/C=CC(=O)C(OC)=C3)c(=O)nc2s1	.	.	?	.	.	.
CC1CCCN(C2=C(NS(=O)(=O)c3ccc(Cl)cc3)C(=O)c3ccccc3C2=O)C1 (stereo not drawn)	.	50.4	.	.	.	.
COc1ccc(OC)c(NC(=O)C2C3CCC(O3)C2C(=O)O)c1 (stereo not drawn)	.	53.0	/	.	.	.
CCN1CCc2c(sc(NC(=O)Nc3ccc(Cl)c(Cl)c3)c2C(N)=O)C1	136.1	.	/	.	.	.
SMILES	ABCG2 inh	p47phox inh	HSV replic up	Arbovirus inh	Furin inhibitor	ABCB1 inh
O=[N+]([O-])c1cccc(-c2ccc(/C=N/Nc3nc(N4CCCCC4)nc(N4CCCCC4)n3)o2)c1	.	.	.	.	.	.
CC1=NN(C(=O)c2ccc(Cn3ccc([N+](=O)[O-])n3)cc2)C(O)(C(F)(F)F)C1 (stereo not drawn)	.	.	.	.	.	.
Cc1cc(N)n(-c2ccc(C(=O)O)cc2)n1	.	.	.	.	.	.
COc1cc(NC(=O)C(C)C)ccc1NC(=O)c1ccco1	.	124.7	.	.	.	.
CCOC(=O)c1oc2cccc(O)c2c1CN(Cc1ccccc1)C(C)=O	.	32.8	.	.	.	.
O=C(O)C(Cc1ccccc1)N=Cc1c(O)c2ccccc2oc1=O (stereo not drawn)	.	.	.	31	.	.
CCOC1=C/C(=C/c2c(N)n3oc(C)cc3nc2=O)C=CC1=O	.	.	.	.	.	.
COC(=O)C(Cc1ccccc1)P(=O)(c1ccccc1)c1ccccc1 (stereo not drawn)	.	.	.	.	.	.
O=C(CN1C(=O)S/C(=C\c2ccc(Cl)cc2)C1=O)NNC(=O)c1ccccc1O	.	49	.	.	.	.
CCOc1ccc(OCC)c(S(=O)(=O)NCc2ccc3c(c2)OCO3)c1	.	65.7	.	.	.	.
O=C(O)C1CCCN1c1ncccn1 (stereo not drawn)	.	78.3	.	.	.	.
COc1ccc(/C=C2\SC(=S)N(CCCC(=O)NNC(=O)c3ccccc3O)C2=O)cc1	.	.	.	.	.	.
COc1ccc(C(=O)NCCN2CCCC2)cc1OC	.	.	.	.	.	.
O=C(O)C1CCCN1c1ncnc2c1oc1ccccc12 (stereo not drawn)	.	.	.	.	.	.
O=C(O)C1CCN(c2ccc(S(=O)(=O)N3CCOCC3)cc2[N+](=O)[O-])CC1	.	68.8	.	.	.	.
CCOc1ccc(CCNC(=O)c2cc3c(C)nccc3[nH]c2=O)cc1OCC	.	.	.	.	.	.
OC(COc1ccc(OCC(O)CN2CCCCCC2)cc1)CN1CCCCCC1 (stereo not drawn)	.	.	.	.	.	.
Nc1cc([N+](=O)[O-])ccc1N1C(=O)CCCC1=O	/	.	.	/	.	/
OCCCCCNc1ncnc2ccccc12	.	.	.	.	.	.
COCc1[nH]c(=S)[nH]c(=O)c1C	/	.	.	/	.	/
O=C(O)c1ccccc1Nc1cccc(C(F)(F)F)c1	.	.	/	38.4	.	.
O=[N+]([O-])c1cc(S(=O)(=O)N2CCOCC2)ccc1N1CCCC1	.	.	.	.	.	.
COc1ccc(F)cc1C(=O)C1CCCN(C(=O)CSc2ccccn2)C1 (stereo not drawn)	.	.	.	34.7	.	.
CCC(C)NC(=O)c1ccc(-n2c(=S)[nH]c3ccccc3c2=O)cc1 (stereo not drawn)	.	.	.	.	.	.
CCOC(=O)c1cc(CC)sc1/N=C/C1=C(O)CCCC1=O	.	.	.	.	37	.
SMILES	ABCG2 inh	p47phox inh	HSV replic up	Arbovirus inh	Furin inhibitor	ABCB1 inh
CCOc1ncccc1C(=O)NCCN1C(=O)S/C(=C/c2cccs2)C1=O	.	.	/	.	.	.
COc1ccccc1NC(=O)COc1ccc(/C=N/NC(=O)CSCc2cc(C)cc(C)c2)cc1	.	34	.	.	.	.
O=C(Nc1cccc(S(=O)(=O)N2CCCCC2)c1)Nc1ccc(Cl)cc1Cl	.	.	.	.	.	.
COc1ccc(C(=O)NCCN2CCOCC2)cc1OC	.	.	.	.	30	.
O=C(COc1cccc(Br)c1)N/N=C1\CCCc2ccccc21	.	.	.	.	.	.
COc1cc2nc(SCC(N)=O)n(CCC3=CCCCC3)c(=O)c2cc1OC	.	.	.	.	.	.
Cc1cccc(-n2c(O)cnc2Nc2nc(C)cc(C)n2)c1	.	40	.	.	.	.
COc1cccc(N(C(=O)Cn2nnc(-c3cccs3)n2)C(C(=O)NC2CCCCC2)c2ccncc2)c1 (stereo not drawn)	.	46.0	/	.	.	.
